Compounds with a hit are over-represented: about 2.4% of the library has one in this group of screens.
SUMO1-SIM PPI – modulators of SUMO1 protein-protein interactions, primary screen, biochemical, uHTS; Small ubiquitin-related modifier 1 (Homo sapiens), P63165; actives 0.33% (n = 360,000); SUMO1 binding to a labelled peptide, TR-FRET, 1 h; inhibition, % at 20 µM; in the data active = inhibition above about 37%
Target sequence (P63165 whole entry, looked up): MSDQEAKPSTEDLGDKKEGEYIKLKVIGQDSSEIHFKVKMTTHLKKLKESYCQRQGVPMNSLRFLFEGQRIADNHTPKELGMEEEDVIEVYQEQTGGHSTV
LMPTP inh – LMPTP phosphatase inhibitors, primary screen, biochemical, fluorescence intensity, uHTS; inhibition, % at 20 µM; recombinant LMPTP-A, OMFP fluorogenic substrate; Low molecular weight phosphotyrosine protein phosphatase (Homo sapiens), P24666; actives 0.22% (n = 360,000);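 active = compounds that cut the enzyme signal by at least half of the control window in the single-dose screen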;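 note: plate controls were DMSO wells with enzyme plus substrate for no effect and substrate without enzyme for full effect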
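Buffer or medium: Bis-Tris pH 6.0, DTT, detergent; Assay system: LMPTP-A enzyme; Quantity: 0.625 nM enzyme; Detection: endpoint fluorescence intensity; Times: 50 min dark incubation at room temperature; Controls: substrate-only low control, DMSO enzyme-plus-substrate high control; Doses: single 20 µM dose; Read-out: percent inhibition versus substrate-only and uninhibited controls; Reagent: 400 µM OMFP.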
DNMT1 block – human DNMT1 methyltransferase inhibitors, primary screen, biochemical, molecular beacon, fluorescence, HinP1I cleavage, uHTS | DNA (cytosine-5)-methyltransferase 1 (Homo sapiens), P26358 | inhibition (reported as % activation of signal), % at 10 µM | actives 0.83% (n = 360,000); in the data active = inhibition above about 50%
Scp1 inh – Scp-1 phosphatase inhibitors, primary screen, biochemical, colorimetric, uHTS; Carboxy-terminal domain RNA polymerase II polypeptide A small phosphatase 1 (Homo …; Recombinant Scp1, phosphopeptide, malachite green phosphate absorbance; inhibition, % at 20 µM; actives 0.88% (n = 340,000);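 active = inhibition above about 50% at 20 µM, limit read from the data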;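 note: plate controls were DMSO wells with enzyme for no effect and wells lacking enzyme for full effect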
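assay system = SCP-1 phosphatase catalytic domain, residues 76-261 | buffer or medium = 50 mM Tris acetate pH 5.5, 0.005% Tween-20, 10 mM MgCl2 | incubation = enzyme reaction 45 min at room temperature, colour 5 min, stabilisation 30 min | signal = Phosphate-binding colour reagent, absorbance read at 630 nm | measure = % inhibition at 20 µM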
STEP block – STEP phosphatase inhibitors, primary screen, biochemical, fluorescence intensity, uHTS; Tyrosine-protein phosphatase non-receptor type 5 (Homo sapiens), P54829; recombinant STEP, OMFP fluorogenic substrate; inhibition, % at 20 µM; actives 0.25% (n = 360,000); AID 588621, 2011;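 active = inhibition at 20 µM, scaled per plate between control wells, above about 37%, limit read from the data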;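 note: 0% = DMSO with enzyme and substrate and 100% = substrate only without enzyme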
Target sequence (P54829 whole entry, looked up): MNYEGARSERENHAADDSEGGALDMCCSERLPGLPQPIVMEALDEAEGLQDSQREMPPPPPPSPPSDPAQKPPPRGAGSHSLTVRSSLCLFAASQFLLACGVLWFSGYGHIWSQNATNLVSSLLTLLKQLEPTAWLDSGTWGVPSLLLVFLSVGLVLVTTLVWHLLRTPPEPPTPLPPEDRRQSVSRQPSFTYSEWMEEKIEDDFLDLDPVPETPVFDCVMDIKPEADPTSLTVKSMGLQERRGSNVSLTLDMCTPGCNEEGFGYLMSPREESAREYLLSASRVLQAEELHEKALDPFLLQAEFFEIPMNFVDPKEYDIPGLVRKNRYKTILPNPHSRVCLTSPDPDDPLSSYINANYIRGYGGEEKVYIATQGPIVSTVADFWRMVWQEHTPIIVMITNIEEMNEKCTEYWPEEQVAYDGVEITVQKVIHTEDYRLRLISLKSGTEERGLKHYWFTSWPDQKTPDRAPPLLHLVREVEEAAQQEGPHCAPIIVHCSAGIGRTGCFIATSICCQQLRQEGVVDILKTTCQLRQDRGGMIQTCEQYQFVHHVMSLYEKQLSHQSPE
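System: isolated STEP enzyme; schedule: 20 min enzyme reaction at room temperature, protected from light; medium: Bis-Tris buffer pH 6.0, 2.5 mM DTT, 0.005% Tween 20; signal: fluorescence, 480/540 nm; dosing: single compound dose of 20 µM, 1% DMSO final; also added: OMFP substrate, 25 µM final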
NadD block – inhibitors of S. aureus NadD, primary screen, biochemical, colorimetric, uHTS | Nicotinate-nucleotide adenylyltransferase NadD (Staphylococcus aureus N315) | purified NadD enzyme, colorimetric absorbance read-out | inhibition, % at 20 µM | actives 0.78% (n = 360,000) | AID 602399, 2012; in the data active = inhibition above about 26%
Scp-1 conf – Scp-1 phosphatase inhibitors, retest, confirmation, biochemical, colorimetric, single concentration; shares compounds with Scp1 inh; recombinant SCP-1 catalytic domain, phosphate release, malachite green absorbance; inhibition, % at 20 µM; actives 61% (n = 2,500); AID 540281, 2011;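 note: plate controls were DMSO with enzyme for no effect and buffer wells lacking enzyme for full effect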
MG interference – colorimetric readout interference by compounds, confirmation, artefact control for Scp-1 inhibitor project, biochemical, single concentration; shares compounds with Scp1 inh; Colorimetric interference counterscreen, malachite green absorbance 630 nm; apparent inhibition (interference), % at 20 µM; 2,500 tested, under 10 active;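 note: compounds added after enzyme reaction finished so only phosphate colour detection is probed; plate controls were DMSO wells with completed Scp-1 reaction for no effect and substrate wells lacking enzyme for full effect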
Scp1 DSF – Scp-1 binding by thermal shift, confirmation, orthogonal assay for Scp-1 inhibitor project, biophysical, differential scanning fluorimetry; actives 25% (n = 1,500); Recombinant SCP1, Sypro Orange thermal shift Tm; AID 540329, 2011; thermal shift relative to vanadate control, % at 40 µM; shares compounds with Scp1 inh;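 active = substances whose mean melting-temperature shift, as a percentage of the reference inhibitor's shift, reaches about 5.3%, limit read from the data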;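 note: 0% = Tm of DMSO wells and 100% = Tm with sodium orthovanadate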
An asterisk follows results filed as active; . = no result shown.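 Rule for the calls, unless noted: active = inhibition of at least 30% at 20 µM; inactive = the rest.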

SMILES	SUMO1-SIM PPI	LMPTP inh	DNMT1 block	Scp1 inh	STEP block	NadD block	others
O=C(Nc1ccccc1O)c1ccc2c(c1)C(=O)N(Cc1ccco1)C2=O	-4	17	4	68*	6	2	Scp-1 conf=59*;MG interference=-14;Scp1 DSF=4
CC(=O)c1sc(C(=O)O)c(-c2ccco2)c1-c1ccco1	-4	0	37	59*	14	-2	Scp-1 conf=32*;MG interference=-11;Scp1 DSF=-9
CC1=NNC(=O)C1CCC(=O)N/N=C/c1ccco1 (stereo not given)	-4	-2	-3	-4	-4	4	Scp-1 conf=46*;MG interference=-14;Scp1 DSF=-21
CCCCn1c(=O)[nH]c2nc3cc(NC(C)=O)ccc3nc2c1=O	-23	0	3	-3	0	-5
CCCN1C(=O)c2cc(C(=O)NC3CCCCCC3)ccc2C1O (stereo not given)	-1	-2	7	60*	-1	-7	Scp-1 conf=-13;MG interference=-6
CCCn1c2c(c(=N)c3c1CCC3)CCCC2	2	1	10	74*	-6	17	Scp-1 conf=6;MG interference=-9
CC(=O)c1cc2cccc(OC3(C)CCN(Cc4ccc(-c5ccccn5)cc4)C3)c2o1 (stereo not given)	-18	1	-2	.	-1	2
O=C1NCCN1CCNS(=O)(=O)c1ccc(F)cc1	1	-1	2	-10	2	-8	Scp-1 conf=-19;MG interference=-16
O=[N+]([O-])c1cc(S(=O)(=O)Nc2ccccc2)ccc1Nc1ccccc1	-21	6	24	61*	2	-1	Scp-1 conf=-3;MG interference=-26
CCn1c(=O)c(NC(=O)c2ccccc2)c2n(c1=S)CCCCC2	2	-2	1	61*	-5	-2	Scp-1 conf=40*;MG interference=-14;Scp1 DSF=-13
O=C(CCC1N=C2c3ccccc3N=C(SCC(=O)NCc3ccco3)N2C1=O)NCc1ccco1 (stereo not given)	3	0	15	83*	2	5	Scp-1 conf=69*;MG interference=-15;Scp1 DSF=-17
O=Cc1cccn1-c1c(C(=O)O)cnn1-c1ccccc1	42*	-1	0	6	-1	2
Cn1nccc1NC(=O)COCC(=O)O	-4	-1	2	-3	-2	1
COc1ccccc1NC(=O)c1coc(=O)c(Br)c1	1	8	15	66*	4	2	Scp-1 conf=8;MG interference=-6
COc1ccc(S(=O)(=O)Nc2ccc3c(c2)C(=O)N([C@@H](C)CO)C[C@H](C)[C@H](CN(C)S(=O)(=O)c2ccc(F)cc2)O3)cc1	3	-1	-3	45	2	-2
CCOc1ccc(/C=C2/SC(=S)N(CCC(=O)Nc3ccc(C(=O)O)cc3)C2=O)cc1	61*	64*	28	56*	47*	38*	Scp-1 conf=78*;MG interference=-9;Scp1 DSF=2
COc1ccc(CCC(=O)O)c(O)c1	2	2	4	53*	-1	-3	Scp-1 conf=46*;MG interference=-6;Scp1 DSF=-3
Cc1cc(C)cc(NC(=O)CCN2CCCC2)c1	-1	1	1	-11	0	-6
C/C(=N/NC(=O)c1ccc(O)cc1)c1cccc([N+](=O)[O-])c1	-25	-1	3	-2	0	2
O=C1CC(=O)Nc2cc(S(=O)(=O)Nc3cccc(C(F)(F)F)c3)ccc2N1	7	-1	6	-5	-2	1	Scp-1 conf=-5;MG interference=-7
CCN(CC(=O)NC1CCCCC1)S(=O)(=O)c1ccc(Cl)cc1	1	1	4	63*	1	3	Scp-1 conf=-8;MG interference=-6
CS(=O)(=O)c1ccc2nc(NC(=O)c3cc4ccccc4o3)sc2c1	-3	-2	2	-7	-1	-6
COc1ccccc1C(NC(C)=O)c1cc(Cl)c2cccnc2c1O (stereo not given)	-13	2	-1	-13	0	6
O=C(CN1C(=O)NC2(CCc3ccccc32)C1=O)NCc1cccc(C(F)(F)F)c1 (stereo not given)	3	0	-3	-10	-3	-3
Cc1cccc(N2CC34C=CC(O3)C(C(=O)O)C4C2=O)c1 (stereo not given)	0	0	7	0	2	-2
SMILES	SUMO1-SIM PPI	LMPTP inh	DNMT1 block	Scp1 inh	STEP block	NadD block	others
O=c1c2c(nc3cc(-c4ccc(Cl)cc4)[nH]n13)CCS2	10	61*	27	84*	22	9	Scp-1 conf=31*;MG interference=-4;Scp1 DSF=2
Cn1c(COc2ccccc2)nnc1SCCC(=O)Nc1ccccc1	5	-2	2	2	-2	-4
Cc1cccc(C(=O)NC2CCN(C(=O)NCc3ccccc3)CC2)c1	0	0	5	75*	0	14	Scp-1 conf=60*;MG interference=-11;Scp1 DSF=-3
CC(=O)c1ccc(NC(=O)CCS(=O)(=O)c2ccc3c(c2)n(C)c(=O)c(=O)n3C)cc1	19	0	24	71*	1	-5	Scp-1 conf=31*;MG interference=-10;Scp1 DSF=-15
O=C(Cc1cccs1)N=Nc1c(O)[nH]c2ccccc12	-22	-1	0	-4	2	2
CCOc1ccc(C=NNc2ccc(S(=O)(=O)Nc3ccccc3C(=O)O)cc2[N+](=O)[O-])cc1OC	25	37	-6	72*	98*	21	Scp-1 conf=86*;MG interference=-8;Scp1 DSF=17*
N#Cc1ccc(OCC(=O)Nc2cccc(S(=O)(=O)NC3=NCCCCC3)c2)cc1	6	1	7	97*	0	1	Scp-1 conf=50*;MG interference=-14;Scp1 DSF=-5
COc1cc(/C=C2/C(=O)NN(c3ccc(C)c(Cl)c3)C2=O)cc([N+](=O)[O-])c1O	-1	2	39	61*	86*	7	Scp-1 conf=74*;MG interference=-15;Scp1 DSF=569*
Cc1ccc(-n2c(N)c(C(=O)Nc3ccccc3F)sc2=S)cc1C	-13	1	-3	-10	4	1

Screening results: PubChem, Sanford-Burnham Center for Chemical Genomics
